From ChEMBL document CHEMBL2311339, “Identification of GZD824 as an orally bioavailable inhibitor that targets phosphorylated and nonphosphorylated breakpoint cluster region-Abelson (Bcr-Abl) kinase and overcomes clinically acquired mutation-induced resistance against imatinib” (J Med Chem, 2013) come the findings set out here.

Each structure is given as a SMILES string. Calls of active or inactive are those of the source. No cut-off for these calls is given here.

The subject of assay [1] is BaF3. Put plainly: Antitumor activity against mouse BA/F3 cells expressing wild type BCR-ABL allografted in SCID mouse assessed as induction of tumor regression at 5 mg/kg/day, po qd for 14 days. It is filed as functional, organism-based. In outline: (§1)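 Ba/F3 cells stably expressing Bcr-Abl (wild type or mutant) were grown in RPMI 1640 with 10% FBS and no IL-3, then suspended in saline (2.5 × 10^7 cells/mL) and given as 0.2 mL s.c. in the right flank. Groups were randomised at 100−200 mm3. Once-daily oral gavage for 14 days in DMSO/Cremophor/ethanol/saline vehicle; reference imatinib 50 or 100 mg/kg/day. Volume L × W²/2 every 2 days; n = 10; t test versus vehicle.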

Assay [2] in a line: Cytotoxicity against mouse BA/F3 cells expressing BCR-ABL H396R mutant assessed as growth inhibition after 72 hrs by CCK-8 assay. Conditions: BaF3, 72 h. (In general: Tetrazolium dyes change colour on reduction, which living cells bring about.)
For assay [3], the target named is Tyrosine-protein kinase ABL1 (Homo sapiens, UniProt P00519, H396P). Kind of assay: Binding affinity to non phosphorylated ABL1 H396P mutant (unknown origin) after 1 hr.
A further assay concerns HL-60. Kind of assay: Cytotoxicity against human HL60 cells […] assessed as growth inhibition after 72 hrs by CCK-8 assay. The following applies: HL-60, 72 h. The class given is functional, cell-based. In outline:
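Log-phase human leukemia cells were seeded at about 3000 cells/well and treated 24 h later for 72 h. CCK-8 was then incubated with the cells for 3 h and read as OD450 − OD650. Viability was normalized to vehicle wells and cell-free blanks, and IC50 taken as the mean of three experiments.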

For assay [4], the target named is Tyrosine-protein kinase ABL1 (Homo sapiens, UniProt P00519, M351T). Kind of assay: Inhibition of human recombinant ABL1 M351T mutant expressed in insect cells after 30 mins by FRET assay. The class given is cell-based.
The test system of assay [5] is BaF3. Kind of assay: Antitumor activity against mouse BA/F3 cells expressing BCR-ABL T315I mutant allografted in po dosed SCID mouse assessed as inhibition of tumor growth administered qd for 14 days. It is filed as functional, organism-based. Put shortly:
as §1

What is called IC50 is the concentration at which inhibition is half-maximal. For orientation: Kd means the equilibrium constant for the complex coming apart. A higher Kd goes with lower affinity.

For the compound `Cc1ccc(C(=O)Nc2ccc(CN3CCN(C)CC3)c(C(F)(F)F)c2)cc1C#Cc1cnc2[nH]ncc2c1` [OLVEREMBATINIB], the result with BaF3 [1] was Active. For the same compound, the IC50 in assay [2] was 5.5 nM; in the assay on HL-60 it was 349 nM; in assay [4], 0.29 nM. Besides, the Kd in assay [3] came out at 0.18 nM. Also, the TGI result with BaF3 [5] was “Active”.
